The species named for experiment [1] is Rattus norvegicus. As to the kind of experiment: The percent block of uptake of [64Cu]-TETA-Y3-TATE in somatostatin-rich tissues by a co-injection of compound. The class given is functional. In short, it runs like this: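 In CA20948 tumor-bearing Lewis rats, [⁶⁴Cu]TETA-Y3-TATE (5.4 μCi, 5 ng) was given i.v. by tail vein, either alone or co-injected with 150 μg of unlabeled competing peptide. All groups were killed at 1 h. Tissues were excised, weighed and γ-counted, with decay correction, to give %ID/g.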

The species named for experiment [2] is Rattus norvegicus. As to the kind of experiment: The pancreatic uptake of [64Cu]-TETA-Y3-TATE in somatostatin-rich (ID/g) tissues by a co-injection of compound at 1 h.

Structures are written as SMILES.

The compound `C[C@H](O)[C@H](NC(=O)[C@H]1CSSC[C@H](NC(=O)[C@H](N)Cc2ccccc2)C(=O)N[C@@H](Cc2ccc(O)cc2)C(=O)N[C@@H](Cc2c[nH]c3ccccc23)C(=O)N[C@@H](CCCCN)C(=O)N[C@H]([C@H](C)O)C(=O)N1)C(=O)O` yielded a Block in experiment [1] of more than 90%. In addition, the Uptake in experiment [2] worked out at 0.15 %ID/g.
